PMC9085298 (RSC Advances, 2018)
In brackets after ≈: the same amount, converted by molar mass.

Legend:
[1] = test system: Staphylococcus aureus (ATCC 29213); assay: MIC80 by broth microdilution; format: cell-based; settings: for Bacteria MIC80 S. aureus (29213): concentration inhibiting growth ≥80% vs vehicle, 16–24 h, 35 °C; for MIC80: Staphylococcus aureus, ATCC29213, read-out: Bacteria MIC80 S. aureus (29213)
How it was run: (§1)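 CLSI broth microdilution in cation-adjusted Mueller–Hinton II broth with a 1.5-fold test-compound dilution series. Overnight culture adjusted to 5 × 10^5 CFU mL−1 final. Incubated 16–24 h at 35 °C ± 2 °C, then growth read by absorbance (OD600). MIC80 is the concentration giving ≥80% growth inhibition versus vehicle-treated cultures. Each value is the average of at least two independent determinations.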

[2] = test system: C. neoformans var grubii, KN99 (serotype A, MATα); assay: Inhibition of C. neoformans growth; format: cell-based, Cryptococcus neoformans
How it was run: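 Test compound 0.19–50 μM, 48 h at 35 °C, density read at OD650. Growth expressed as % of DMSO-only cells. MIC80 is the minimal concentration inhibiting 80% growth versus vehicle. Triplicates; average of ≥2 independent assays.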

[3] = test system: HepDES19 cells; assay: Neutral red cytotoxicity assay; format: cell-based; settings: read-out: CC50 (neutral red); HepDES19 cells, 72 h, lysosomal function
How it was run: (§2)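 HepDES19 cells seeded at 1.0 × 10^4/well in DMEM with 10% FBS, 1% penicillin/streptomycin, 1% nonessential amino acids and 1% glutamine. Test compound (1% DMSO final) added 48 h after plating, triplicate per concentration, and incubated 72 h. Viability measured by neutral red uptake. CC50 is 50% inhibition versus vehicle control, from a 4-variable slope fit of log-transformed data.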

[4] = test system: HepDES19 cells; assay: MTS cytotoxicity assay; format: cell-based; settings: read-out: CC50 (MTS); HepDES19 cells, 72 h, mitochondrial function
How it was run: (§3)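 HepDES19 cells seeded at 1.0 × 10^4/well in DMEM with 10% FBS, 1% penicillin/streptomycin, 1% nonessential amino acids and 1% glutamine. Test compound in medium (1% DMSO final) added 48 h after plating, triplicate per concentration. After 72 h, MTS added for 90 min; absorbance at 490 nm. CC50 is 50% viability loss versus untreated cells, from a variable-slope log[inhibitor]–response fit.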

[5] = test system: Escherichia coli (ATCC 35218); assay: MIC80 by broth microdilution; format: cell-based; settings: for MIC80: Escherichia coli, ATCC35218, read-out: Bacteria MIC80 E. coli (35218)
How it was run: as §1

[6] = test system: Acinetobacter baumannii (from a patient); assay: MIC80 by broth microdilution; format: cell-based; settings: for MIC80: Acinetobacter baumannii, read-out: Bacteria MIC80 A. baumannii (from a patient)
How it was run: as §1

[7] = test system: Pseudomonas aeruginosa (ATCC 27853); assay: MIC80 by broth microdilution; format: cell-based; settings: concentration inhibiting growth ≥80% vs vehicle; 16–24 h, 35 °C
How it was run: as §1

[8] = Neutral red cytotoxicity assay; format: cell-based; settings: human, HepDES19 cells (hepatoblastoma cells)
How it was run: as §2

[9] = MTS cytotoxicity assay; format: cell-based; settings: human, HepDES19 cells (hepatoblastoma cells)
How it was run: as §3

[10] = concentration inhibiting growth ≥80% vs vehicle, 16–24 h, 35 °C

Question: Which results are given for “7-Hydroxy-3-isopropylcyclohepta-2,4,5-triene-1-thione [Compound 11]”?
Answer: Bacteria MIC80 S. aureus (29213) [1]: 16 µM; C. neoformans MIC80 ([2]; minimal concentration inhibiting 80% of growth, 48 h, 35 °C, YNB-02 + 1% DMSO): 24 µM; CC50 [3]: 30.4 µM; CC50 [4]: 64.2 µM

Question: Which MIC80 [1] does the source give for `Cc1ccc(S(=O)(=O)Oc2cccc(C(C)C)cc2=O)cc1` [Compound 8, 6-(1-Methylethyl)-2-[[(4-methylphenyl)sulfonyl]oxy]-2,4,6-cycloheptatrien-1-one] here?
Answer: > 100 µM

Question: What about the “Bacteria MIC80 S. aureus (29213)” value [1] of the same molecule?
Answer: >100 µM

Question: And the MIC80 [5]?
Answer: > 100 µM

Question: What about the “Bacteria MIC80 E. coli (35218)” value [5, 10] of the same molecule?
Answer: >100 µM

Question: And the MIC80 [6]?
Answer: > 100 µM

Question: What about the “Bacteria MIC80 A. baumannii (from a patient)” value [6, 10] of the same molecule?
Answer: >100 µM

Question: And the “Bacteria MIC80 P. aeruginosa (27853)” value [7]?
Answer: >100 µM

Question: And the CC50 at 72 h [8]?
Answer: 31.8 µM

Question: What about the CC50 at 72 h [9] of the same molecule?
Answer: 33.6 µM

Question: Which MIC80 [1] does the source give for `Cc1ccc(S(=O)(=O)Oc2cc(C(C)C)cccc2=O)cc1` [Compound 9, 4-(1-Methylethyl)-2-[[(4-methylphenyl)sulfonyl]oxy]-2,4,6-cycloheptatrien-1-one] here?
Answer: 8.8 µM (≈ 2.8 µg/mL)

Question: What about the “fold increase in antibacterial activity against S. aureus” value ([1]; relative to natural product 2) of the same molecule?
Answer: 8 fold

Question: And the MIC80 [5]?
Answer: > 100 µM

Question: And the MIC80 [6]?
Answer: > 100 µM

Question: What about the CC50 at 72 h [8] of the same molecule?
Answer: 19.5 µM

Question: And the CC50 at 72 h [9]?
Answer: 34.2 µM

Question: For `CC(C)c1cccc(=S)c(O)c1` [Compound 10, 2-Hydroxy-4-isopropylcyclohepta-2,4,6-triene-1-thione], which MIC80 [1] is on record?
Answer: > 100 µM

Question: And the MIC80 [5]?
Answer: > 100 µM

Question: And the MIC80 [6]?
Answer: > 100 µM

Question: And the “fold less activity against C. neoformans” value ([2]; relative to hydroxy tropolone 2)?
Answer: > 2 fold

Question: And the CC50 at 72 h [8]?
Answer: 39.7 µM

Question: What about the CC50 at 72 h [9] of the same molecule?
Answer: 95 µM
